From ChEMBL document CHEMBL4371072, “Structure-Activity Relationship Studies and Plasmodium Life Cycle Profiling Identifies Pan-Active N-Aryl-3-trifluoromethyl Pyrido[1,2- a]benzimidazoles Which Are Efficacious in an in Vivo Mouse Model of Malaria” (J Med Chem, 2019)

Experiments:
Plasmodium falciparum [1] = experiment: Antiplasmodial activity against chloroquine-sensitive asexual blood stage of Plasmodium falciparum NF54 infected in human RBC assessed as reduction in [3H]hypoxanthine incorporation preincubated for 48 hrs followed by [3H]hypoxanthine addition measured after 24 hrs by liquid scintillation counting method; format: functional, organism-based
How it was run: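 Asexual blood-stage P. falciparum NF54 assay, run as a modified [3H]-hypoxanthine incorporation assay. Values are the mean of n ≥ 2 assays; determinations differing more than 3-fold were excluded. Chloroquine and artesunate served as controls.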

Plasmodium berghei [2] = experiment: Antimalarial activity against liver stage form of luciferase transfected Plasmodium berghei sporozoites infected in human HuH7 cells preincubated with host cells for 1 hr followed by plasmodial infection and measured after 48 hrs by bioluminescence method; format: functional, organism-based; conditions: Huh-7
Plasmodium falciparum [3] = experiment: Antiplasmodial activity against chloroquine-sensitive final late stage of Plasmodium falciparum NF54-Mal8p1.16-GFP-Luc gametocytes after 24 hrs by BacTiter-Glo assay; format: functional, organism-based; conditions: NF54, 24 h
How it was run: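 Late-stage PfNF54 gametocytes produced in vitro; gametocytocidal IC50 via luciferase reporter and ATP bioluminescence platforms; n=3 independent biological replicates in technical triplicates, ± S.E.M.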

[4] = Metabolic stability in Balb/c mouse liver microsomes assessed as parent compound remaining at 0.1 uM after 30 mins in presence of NADPH by LC-MS/MS analysis
[5] = Half life in Balb/c mouse liver microsomes at 0.1 uM in presence of NADPH by LC-MS/MS analysis
[6] = Metabolic stability in human liver microsomes assessed as parent compound remaining at 0.1 uM after 30 mins in presence of NADPH by LC-MS/MS analysis
[7] = Half life in human liver microsomes at 0.1 uM in presence of NADPH by LC-MS/MS analysis
CHO = experiment: Cytotoxicity against CHO cells after 48 hrs by MTT assay; format: cell-based; conditions: Cricetulus griseus
[8] = Selectivity index, ratio of IC50 for CHO cells to IC50 for chloroquine-sensitive asexual blood stage of Plasmodium falciparum NF54 infected in human RBC; format: toxicity; conditions: Chinese hamster, read-out: Ratio IC50
How it was run: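 Selectivity index taken as the ratio of the CHO-cell IC50 to the P. falciparum NF54 IC50.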

Hemozoin = experiment: Inhibition of beta hematin formation after 5 hrs by NP40 detergent-based assay
Plasmodium falciparum [9] = experiment: Ratio of IC50 for early stage of Plasmodium falciparum NF54-PfS16-GFP-Luc gametocytes to IC50 for late stage of Plasmodium falciparum NF54-Mal8p1.16-GFP-Luc gametocytes; format: functional
Plasmodium falciparum [10] = experiment: Ratio of IC50 for late stage of Plasmodium falciparum NF54-Mal8p1.16-GFP-Luc gametocytes to IC50 for early stage of Plasmodium falciparum NF54-PfS16-GFP-Luc gametocytes; format: functional
Plasmodium falciparum [11] = experiment: Antiplasmodial activity against chloroquine-resistant asexual blood stage of Plasmodium falciparum K1 infected in human RBC assessed as reduction in [3H]hypoxanthine incorporation preincubated for 48 hrs followed by [3H]hypoxanthine addition measured after 24 hrs by liquid scintillation counting method; format: functional, organism-based
How it was run: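 Asexual blood-stage P. falciparum K1 (multidrug resistant) screened by modified [3H]-hypoxanthine incorporation assay; IC50 as mean of n ≥ 2 assays, replicates differing above 3-fold excluded; chloroquine and artesunate controls.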

[12] = Resistance index, ratio of IC50 for chloroquine-resistant asexual blood stage of Plasmodium falciparum K1 infected in human RBC to IC50 for chloroquine-sensitive asexual blood stage of Plasmodium falciparum NF54 infected in human RBC; format: functional
hERG (KCNH2) [13] = target: T1, hERG (KCNH2) (Homo sapiens, UniProt Q12809); experiment: Inhibition of human ERG expressed in CHO cells assessed as reduction in peak channel current at 0.3 uM by IonWork patch-clamp electrophysiology method relative to control; format: cell-based; conditions: CHO cells expressing human ERG
hERG (KCNH2) [14] = target: T1, hERG (KCNH2); experiment: Inhibition of human ERG expressed in CHO cells assessed as reduction in peak channel current at 10 uM by IonWork patch-clamp electrophysiology method relative to control; format: cell-based; conditions: CHO cells expressing human ERG
How it was run: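 hERG potassium channel profiled by IonWorks patch-clamp electrophysiology, with 10 μM as the highest concentration tested. Values are the mean of 3 results from experiments run as biological and technical triplicates.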

[15] = target: Voltage-gated inwardly rectifying potassium channel KCNH2 (Homo sapiens, UniProt Q12809); experiment: Inhibition of human ERG expressed in CHO cells assessed as reduction in peak channel current by IonWork patch-clamp electrophysiology method; format: cell-based
Plasmodium berghei [16] = experiment: Antimalarial activity against GFP-fused Plasmodium berghei ANKA infected in NMRI mouse assessed as inhibition of parasitemia at 50 mg/kg, po administered consecutively at 4, 24, 48 and 72 hrs post infection by flow cytometry relative to control; format: functional
How it was run: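 NMRI mice infected intravenously with P. berghei; oral treatment at 50 mg/kg given 4, 24, 48 and 72 h post-infection (4 x 50 mg/kg). Control mice received vehicle only. Parasitemia of treated animals compared with that of untreated controls. Mice counted as cured if no parasitemia was detected 30 days after treatment.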

Plasmodium berghei [17] = experiment: Antimalarial activity against GFP-fused Plasmodium berghei ANKA infected in NMRI mouse assessed as host mean survival time at 50 mg/kg, po administered consecutively at 4, 24, 48 and 72 hrs post infection; format: functional
How it was run: (§1)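 NMRI mice infected intravenously with P. berghei; oral treatment at 4, 24, 48 and 72 h post-infection (4 x 50 mg/kg), vehicle to controls; reference drug 4 x 30 mg/kg orally on four consecutive days. Parasitemia compared with untreated controls; mean survival days recorded; cure if no parasitemia 30 days after treatment.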

[18] = Lipophilicity, log D of the compound; format: physicochemical; conditions: octanol/water
How it was run: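 LogD computed with ChemDraw 16.0.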

[19] = Solubility of the compound; format: physicochemical
Plasmodium berghei [20] = experiment: Antimalarial activity against GFP-fused Plasmodium berghei ANKA infected in NMRI mouse assessed as host mean survival time at 30 mg/kg, po administered for 4 consecutive days; format: functional; how it was run: as §1

T1 sequence (Q12809 whole entry): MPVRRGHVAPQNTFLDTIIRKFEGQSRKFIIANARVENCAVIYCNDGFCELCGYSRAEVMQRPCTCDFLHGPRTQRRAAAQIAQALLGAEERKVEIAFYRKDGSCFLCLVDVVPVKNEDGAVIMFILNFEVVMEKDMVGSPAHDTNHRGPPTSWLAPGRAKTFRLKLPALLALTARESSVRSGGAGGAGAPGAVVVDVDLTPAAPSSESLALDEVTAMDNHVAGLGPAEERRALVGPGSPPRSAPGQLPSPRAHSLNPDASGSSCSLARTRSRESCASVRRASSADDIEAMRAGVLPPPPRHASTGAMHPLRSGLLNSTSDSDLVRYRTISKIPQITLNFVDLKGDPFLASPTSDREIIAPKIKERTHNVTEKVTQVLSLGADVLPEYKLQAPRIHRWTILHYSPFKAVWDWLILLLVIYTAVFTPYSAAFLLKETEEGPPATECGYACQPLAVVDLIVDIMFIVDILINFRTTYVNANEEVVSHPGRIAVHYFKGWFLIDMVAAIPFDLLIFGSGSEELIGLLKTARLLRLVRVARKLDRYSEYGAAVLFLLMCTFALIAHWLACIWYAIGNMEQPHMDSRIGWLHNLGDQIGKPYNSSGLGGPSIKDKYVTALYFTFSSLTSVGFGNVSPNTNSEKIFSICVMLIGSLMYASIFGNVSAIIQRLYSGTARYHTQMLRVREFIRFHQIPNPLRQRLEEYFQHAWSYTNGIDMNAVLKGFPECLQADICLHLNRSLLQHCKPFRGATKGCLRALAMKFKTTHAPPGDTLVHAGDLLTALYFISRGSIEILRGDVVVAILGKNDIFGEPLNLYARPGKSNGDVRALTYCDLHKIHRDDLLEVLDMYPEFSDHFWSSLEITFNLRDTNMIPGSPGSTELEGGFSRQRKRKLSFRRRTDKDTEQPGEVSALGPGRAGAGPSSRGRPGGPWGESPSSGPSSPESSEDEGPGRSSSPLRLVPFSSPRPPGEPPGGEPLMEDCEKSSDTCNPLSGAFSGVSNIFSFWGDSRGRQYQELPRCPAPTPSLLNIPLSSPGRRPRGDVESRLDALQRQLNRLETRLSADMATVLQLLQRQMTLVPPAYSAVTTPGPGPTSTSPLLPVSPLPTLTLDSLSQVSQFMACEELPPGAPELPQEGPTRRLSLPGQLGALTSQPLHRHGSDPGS
Voltage-gated inwardly rectifying potassium channel KCNH2, sequence (Q12809 whole entry, the tested form may be a part): as the sequence (Q12809 whole entry) above

Row | Structure (SMILES) | IC50 (Plasmodium falciparum [1]) [nM] | IC50 (Plasmodium berghei [2]) [nM] | IC50 (Plasmodium falciparum [3]) [nM] | remaining at 0.5 h, 0.1 µM ([4]; liver microsomes) [%] | half-life at 0.1 µM ([5]; liver microsomes) [min] | remaining at 0.5 h, 0.1 µM ([6]; liver microsomes) [%] | half-life at 0.1 µM ([7]; liver microsomes) [min] | IC50 (CHO) [µM] | selectivity ratio [8] | IC50 (Plasmodium falciparum [11]) [nM] | Ratio IC50 [12] | inhibition at 0.3 µM (hERG (KCNH2) [13]) [%] | inhibition at 10 µM (hERG (KCNH2) [14]) [%] | IC50 [15] [µM] | other results
1 | N#Cc1c(C(F)(F)F)cc(NCc2ccc(OC(F)(F)F)cc2)n2c1nc1cc(Cl)c(Cl)cc12 | 440 | 190 | 210 | 82 | 105 | > 99 | > 150 | 5.02 | 11 |  |  |  |  |  | 
2 | N#Cc1c(C(F)(F)F)cc(NCc2ccccn2)n2c1nc1cc(Cl)c(Cl)cc12 | 1420 |  | 2480 | 31 | 18 | 72 | 63 | 0.75 | 0.5 |  |  |  |  |  | IC50 (Hemozoin): 59 µM
3 | Cc1ccc(CNc2cc(C(F)(F)F)c(C#N)c3nc4cc(Cl)c(Cl)cc4n23)cc1 | 400 |  | 600 |  |  |  |  | 6.06 | 15 |  |  |  |  |  | Ratio IC50 (Plasmodium falciparum [9]): 0.2; Ratio IC50 (Plasmodium falciparum [10]): 6; remaining at 0.5 h, 0.1 µM ([4]; microsomes): 69%; half-life at 0.1 µM ([5]; microsomes): 56 min; remaining at 0.5 h, 0.1 µM ([6]; microsomes): 91%; half-life at 0.1 µM ([7]; microsomes): > 150 min
4 | N#Cc1c(C(F)(F)F)cc(NCc2ccco2)n2c1nc1cc(Cl)c(Cl)cc12 | 440 | 60 | 2000 | 66 | 50 | 100 | > 150 | 4.84 | 10 | 230 | 0.52 | 6.82 | < 40 | > 10 | 
5 | N#Cc1c(C(F)(F)F)cc(NCc2ccc(OC(F)(F)F)cc2)n2c1nc1ccccc12 | 920 | 480 |  |  |  |  |  | > 222 | > 241 | 840 | 0.91 |  |  |  | 
6 | N#Cc1c(C(F)(F)F)cc(NCc2ccccc2F)n2c1nc1cc(Cl)c(Cl)cc12 | 170 | 50 | 370 | 84 | 119 | 97 | > 150 | 4.3 | 25 | 140 | 0.82 | 5.49 | < 40 | > 10 | inhibition in vivo at 50 mg/kg (Plasmodium berghei [16]): 99.9%; MST (Plasmodium berghei [17]): 14 days; logD [18]: 4.16; solubility [19]: < 5 µM
7 | N#Cc1c(C(F)(F)F)cc(NCc2ccc(F)cc2)n2c1nc1ccccc12 | 1270 | 890 |  |  |  |  |  | 45 | 35 | 890 | 0.7 |  |  |  | 
8 | CCN(CC)CCCC(C)Nc1ccnc2cc(Cl)ccc12 (stereo not given) [CHLOROQUINE] |  |  |  |  |  |  |  |  |  |  |  |  |  |  | IC50 (Hemozoin): 18 µM; MST (Plasmodium berghei [20]): 21 days
9 | N#Cc1c(C(F)(F)F)cc(NCc2cccs2)n2c1nc1cc(Cl)c(Cl)cc12 | 310 | 140 | 1670 |  |  |  |  | 8.48 | 27 | 140 | 0.45 | 6.13 | < 40 | > 10 | 
10 | N#Cc1c(C(F)(F)F)cc(NCc2ccc(F)cc2)n2c1nc1cc(Cl)c(Cl)cc12 | 440 |  | 690 | 72 | 63 | 102 | > 150 | 13 | 30 | 280 | 0.64 |  |  |  | 
11 | N#Cc1c(C(F)(F)F)cc(NCc2cccc(F)c2)n2c1nc1cc(Cl)c(Cl)cc12 | 190 | 70 | 270 |  |  |  |  | 7.03 | 37 | 150 | 0.79 | 6.53 | < 40 | > 10 | Ratio IC50 (Plasmodium falciparum [9]): 1.2; Ratio IC50 (Plasmodium falciparum [10]): 0.5; remaining at 0.5 h, 0.1 µM ([4]; microsomes): 84%; half-life at 0.1 µM ([5]; microsomes): 119 min; remaining at 0.5 h, 0.1 µM ([6]; microsomes): 100%; half-life at 0.1 µM ([7]; microsomes): > 150 min
